≈ marks a conversion by molar mass, not a printed value.

Assay [1] has as its system Staphylococcus aureus (MTCC 96). Briefly: Antibacterial activity. The assay is classed as cell-based. Particulars: MTCC96, read-out: MIC, S. aureus. The method, boiled down:
(§1)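 Screened by a standard method against S. aureus MTCC 96, B. subtilis MTCC 121, E. coli MTCC 1652 and P. aeruginosa MTCC 741. Ciprofloxacin was the reference antibiotic. Only compounds active at 100 μg/mL went on to MIC determination.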

For assay [2], the system named is Escherichia coli (MTCC 1652). Nature of the assay: Antibacterial activity. Particulars: for MIC: Escherichia coli, MTCC1652, read-out: MIC, E. coli. It counts as cell-based. The method, boiled down:
as §1

Assay [3] relates to Bacillus subtilis (MTCC 121). Nature of the assay: Antibacterial activity. The assay is classed as cell-based. Particulars: MTCC121, read-out: MIC, B. subtilis. In short, it runs like this:
as §1

Assay [4] has as its system carrageenan induced edema. Briefly: Anti-inflammatory activity, carrageenan induced rat paw edema. It counts as in vivo, Wistar rats. Particulars: inhibition of edema, rats. In short, it runs like this: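 Used the Winter et al. paw oedema method in Wistar rats of either sex (160–200 g), housed six per cage and acclimatised 48 h. Percent inhibition of oedema was calculated at 1, 2, 3 and 4 h. Diclofenac served as the standard drug.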

Assay [5] concerns Pseudomonas aeruginosa (MTCC 741). Nature of the assay: Antibacterial activity. The assay is classed as cell-based. Particulars: for MIC: Pseudomonas aeruginosa, MTCC741, read-out: MIC, P. aeruginosa. The method, boiled down:
as §1

Assay [6] relates to Aspergillus flavus. Briefly: Antifungal activity. It counts as cell-based. Particulars: read-out: MIC, A. flavus. The method, boiled down: (§2)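 Run by the poison food technique against Aspergillus niger and Aspergillus flavus. Fluconazole was the reference drug.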
The subject of assay [7] is Aspergillus niger. Nature of the assay: Antifungal activity. Particulars: read-out: MIC, A. niger. The assay is classed as cell-based. The method, boiled down:
as §2

Usually MIC stands for the lowest concentration that inhibits growth of the organism. As for `Cc1ccc2nc(Cl)c(C=C3C=C(c4ccc(-c5ccccc5)cc4)OC3=O)cc2c1` [Compound 5g, 3-[(2-Chloro-6-methylquinolin-3-yl)methylene]-5-(biphenyl-4-yl)furan-2(3H)-one], the MIC is 25 µg/mL (≈ 59 µM) in assay [1]; over 100 µg/mL in assay [2]; 50 µg/mL (≈ 118 µM) in assay [3]; over 100 µg/mL in assay [5]; 50 µg/mL (≈ 118 µM) in assay [6]; 50 µg/mL (≈ 118 µM) in assay [7]. In addition, in assay [2] (E. coli (MTCC 1652)), the “MIC, E. coli” value is recorded as “did not show any inhibition”. Besides, in assay [4], the “% Inhibition ± SEM After 1 h” value is recorded as 67 ± 0.12^∗∗ %. In assay [4], the “% Inhibition ± SEM After 2 h” value is recorded as 62 ± 0.11^∗∗ %. Further, the “% Inhibition ± SEM After 3 h” value in assay [4] was determined as 46 ± 0.33%. Further, in assay [4], the “% Inhibition ± SEM After 4 h” value is on record as 56 ± 0.06^∗∗ %. The “MIC, P. aeruginosa” value in assay [5] (P. aeruginosa (MTCC 741)) is listed as “did not show any inhibition”.

As to `O=C1NC(c2ccc3ccccc3c2)=CC1=Cc1cc2ccccc2nc1Cl` [Compound 6a, 3-[(2-Chloroquinolin-3-yl)methylene]-5-(naphthalene-2-yl)-1H-pyrrol-2(3H)-one], the minimum inhibitory concentration (MIC) was 25 µg/mL (≈ 65.3 µM) in assay [1]; over 100 µg/mL in assay [2]; 25 µg/mL (≈ 65.3 µM) in assay [3]; 50 µg/mL (≈ 131 µM) in assay [5]; 25 µg/mL (≈ 65.3 µM) in assay [6]; 25 µg/mL (≈ 65.3 µM) in assay [7]. For the same compound, in assay [4], the “% Inhibition ± SEM After 1 h” value is reported as 64 ± 0.06^∗ %. The “% Inhibition ± SEM After 2 h” value in assay [4] is listed as 53 ± 0.18^∗∗ %. In addition, in assay [4], the “% Inhibition ± SEM After 3 h” value was 49 ± 0.10%. Also, the “% Inhibition ± SEM After 4 h” value in assay [4] stood at 36 ± 0.32%.

For the compound `Cc1ccc2nc(Cl)c(C=C3C=C(c4ccc5ccccc5c4)NC3=O)cc2c1` [Compound 6c, 3-[(2-Chloro-6-methylquinolin-3-yl)methylene]-5-(naphthalene-2-yl)-1H-pyrrol-2(3H)-one], the MIC in assay [1] is 12.5 µg/mL (≈ 31.5 µM); in assay [2] it was over 100 µg/mL; in assay [3], 12.5 µg/mL (≈ 31.5 µM); in assay [5] it was 50 µg/mL (≈ 126 µM); in assay [6], 12.5 µg/mL (≈ 31.5 µM); in assay [7] it was 25 µg/mL (≈ 63 µM). For the same compound, in assay [4], the “% Inhibition ± SEM After 1 h” value is reported as 32 ± 0.02%. In assay [4], the “% Inhibition ± SEM After 2 h” value is 55 ± 0.22^∗∗ %. Further, in assay [4], the “% Inhibition ± SEM After 3 h” value amounted to 47 ± 0.24%. The “% Inhibition ± SEM After 4 h” value in assay [4] is given as 42 ± 0.20%.

For `O=C1NC(c2ccc3ccccc3c2)=CC1=Cc1cc2cc([N+](=O)[O-])ccc2nc1Cl` [Compound 6d, 3-[(2-Chloro-6-nitroquinolin-3-yl)methylene]-5-(naphthalene-2-yl)-1H-pyrrol-2(3H)-one], the MIC was 6.25 µg/mL (≈ 14.6 µM) in assay [1]; 12.5 µg/mL (≈ 29.2 µM) in assay [2]; 6.25 µg/mL (≈ 14.6 µM) in assay [3]; 12.5 µg/mL (≈ 29.2 µM) in assay [5]; 12.5 µg/mL (≈ 29.2 µM) in assay [6]; 6.25 µg/mL (≈ 14.6 µM) in assay [7]. Also, the “% Inhibition ± SEM After 1 h” value in assay [4] is 58 ± 0.25^∗ %. Further, in assay [4], the “% Inhibition ± SEM After 2 h” value is given as 60 ± 0.22^∗∗ %. In addition, in assay [4], the “% Inhibition ± SEM After 3 h” value is 29 ± 0.16%. Further, in assay [4], the “% Inhibition ± SEM After 4 h” value is 48 ± 0.15^∗ %.

As to `O=C1NC(c2ccc(-c3ccccc3)cc2)=CC1=Cc1cc2ccccc2nc1Cl` [Compound 6e, 3-[(2-Chloroquinolin-3-yl)methylene]-5-(biphenyl-4-yl)-1H-pyrrol-2(3H)-one], the MIC in assay [1] was 12.5 µg/mL (≈ 30.6 µM); in assay [2] it was over 100 µg/mL; in assay [3] it was 50 µg/mL (≈ 122 µM); in assay [5], 50 µg/mL (≈ 122 µM); in assay [6], 25 µg/mL (≈ 61.1 µM); in assay [7] it was 50 µg/mL (≈ 122 µM). Besides, the “% Inhibition ± SEM After 1 h” value in assay [4] was found to be 38 ± 0.21%. For the same compound, in assay [4], the “% Inhibition ± SEM After 2 h” value is given as 48 ± 0.21^∗∗ %. Moreover, the “% Inhibition ± SEM After 3 h” value in assay [4] is given as 44 ± 0.33%. Also, in assay [4], the “% Inhibition ± SEM After 4 h” value came to 35 ± 0.32%.

For the compound `O=C1NC(c2ccc(-c3ccccc3)cc2)=CC1=Cc1cc2cc(Cl)ccc2nc1Cl` [Compound 6f, 3-[(2,6-Dichloroquinolin-3-yl)methylene]-5-(biphenyl-4-yl)-1H-pyrrol-2(3H)-one], the MIC in assay [1] stood at 6.25 µg/mL (≈ 14.1 µM); in assay [2], 50 µg/mL (≈ 113 µM); in assay [3] it was 6.25 µg/mL (≈ 14.1 µM); in assay [5], 25 µg/mL (≈ 56.4 µM); in assay [6], 12.5 µg/mL (≈ 28.2 µM); in assay [7] it was 6.25 µg/mL (≈ 14.1 µM). Besides, the “% Inhibition ± SEM After 1 h” value in assay [4] is 48 ± 0.13%. Further, in assay [4], the “% Inhibition ± SEM After 2 h” value is listed as 63 ± 0.27^∗∗ %. In addition, the “% Inhibition ± SEM After 3 h” value in assay [4] worked out at 25 ± 0.34%. Besides, the “% Inhibition ± SEM After 4 h” value in assay [4] came to 42 ± 0.20%.

Regarding `Cc1ccc2nc(Cl)c(C=C3C=C(c4ccc(-c5ccccc5)cc4)NC3=O)cc2c1` [Compound 6g, 3-[(2-Chloro-6-methylquinolin-3-yl)methylene]-5-(biphenyl-4-yl)-1H-pyrrol-2(3H)-one], the MIC in assay [1] was 25 µg/mL (≈ 59.1 µM); in assay [2] it was 50 µg/mL (≈ 118 µM); in assay [3], 12.5 µg/mL (≈ 29.6 µM); in assay [5], 50 µg/mL (≈ 118 µM); in assay [6], 12.5 µg/mL (≈ 29.6 µM); in assay [7], 25 µg/mL (≈ 59.1 µM). Besides, the “% Inhibition ± SEM After 1 h” value in assay [4] is recorded as 52 ± 0.08^∗ %. The “% Inhibition ± SEM After 2 h” value in assay [4] was 48 ± 0.24^∗∗ %. Further, the “% Inhibition ± SEM After 3 h” value in assay [4] is given as 25 ± 0.17%. Further, in assay [4], the “% Inhibition ± SEM After 4 h” value is reported as 36 ± 0.19%.

`O=C1NC(c2ccc(-c3ccccc3)cc2)=CC1=Cc1cc2cc([N+](=O)[O-])ccc2nc1Cl` [Compound 6h, 3-[(2-Chloro-6-nitroquinolin-3-yl)methylene]-5-(biphenyl-4-yl)-1H-pyrrol-2(3H)-one]: the MIC in assay [1] was determined as 6.25 µg/mL (≈ 13.8 µM); in assay [2], 25 µg/mL (≈ 55.1 µM); in assay [3], 12.5 µg/mL (≈ 27.5 µM); in assay [5], 25 µg/mL (≈ 55.1 µM); in assay [6] it was 25 µg/mL (≈ 55.1 µM); in assay [7], 25 µg/mL (≈ 55.1 µM). Besides, the “% Inhibition ± SEM After 1 h” value in assay [4] is on record as 58 ± 0.19^∗ %. Also, the “% Inhibition ± SEM After 2 h” value in assay [4] is recorded as 58 ± 0.05^∗∗ %. In addition, the “% Inhibition ± SEM After 3 h” value in assay [4] came to 50 ± 0.18%. In addition, in assay [4], the “% Inhibition ± SEM After 4 h” value was 48 ± 0.15^∗ %.

Consider `O=C1C(=Cc2cc3ccccc3nc2Cl)C=C(c2ccc3ccccc3c2)N1Cc1ccccc1` [Compound 7a, 1-Benzyl-3-[(2-chloroquinolin-3-yl)methylene]-5-(naphthalene-2-yl)-1H-pyrrol-2(3H)-one], for which the MIC in assay [1] was 50 µg/mL (≈ 106 µM); in assay [2], 25 µg/mL (≈ 52.9 µM); in assay [3], over 100 µg/mL; in assay [5] it was over 100 µg/mL; in assay [6] it was over 100 µg/mL; in assay [7] it was 50 µg/mL (≈ 106 µM). The “% Inhibition ± SEM After 1 h” value in assay [4] is reported as 52 ± 0.13^∗ %. Also, the “% Inhibition ± SEM After 2 h” value in assay [4] was 62 ± 0.27^∗∗ %. The “% Inhibition ± SEM After 3 h” value in assay [4] came out at 28 ± 0.34%. Moreover, the “% Inhibition ± SEM After 4 h” value in assay [4] is 57 ± 0.13^∗∗ %.

Regarding `Cc1ccc2nc(Cl)c(C=C3C=C(c4ccc5ccccc5c4)N(Cc4ccccc4)C3=O)cc2c1` [Compound 7c, 1-Benzyl-3-[(2-chloro-6-methylquinolin-3-yl)methylene]-5-(naphthalene-2-yl)-1H-pyrrol-2(3H)-one], the MIC in assay [1] was 25 µg/mL (≈ 51.3 µM); in assay [2] it was 50 µg/mL (≈ 103 µM); in assay [3], 50 µg/mL (≈ 103 µM); in assay [5] it was over 100 µg/mL; in assay [6] it was 25 µg/mL (≈ 51.3 µM); in assay [7] it was 50 µg/mL (≈ 103 µM). In addition, the “% Inhibition ± SEM After 1 h” value in assay [4] is reported as 78 ± 0.12^∗∗ %. Further, the “% Inhibition ± SEM After 2 h” value in assay [4] was 71 ± 0.28^∗∗ %. The “% Inhibition ± SEM After 3 h” value in assay [4] was 57 ± 0.25^∗ %. In assay [4], the “% Inhibition ± SEM After 4 h” value is listed as 61 ± 0.21^∗∗ %.

These data come from PMC5094435 (Saudi Pharmaceutical Journal : SPJ, 2015).
